{
  "source": "ChEMBL document CHEMBL5653623",
  "about": "(J Pharmacol Exp Ther, 2015)",
  "key": {"[1]": {"target": "Leucine-rich repeat serine/threonine-protein kinase 2 (Mus musculus) (UniProt Q5S006)", "sequence (Q5S006 whole entry)": "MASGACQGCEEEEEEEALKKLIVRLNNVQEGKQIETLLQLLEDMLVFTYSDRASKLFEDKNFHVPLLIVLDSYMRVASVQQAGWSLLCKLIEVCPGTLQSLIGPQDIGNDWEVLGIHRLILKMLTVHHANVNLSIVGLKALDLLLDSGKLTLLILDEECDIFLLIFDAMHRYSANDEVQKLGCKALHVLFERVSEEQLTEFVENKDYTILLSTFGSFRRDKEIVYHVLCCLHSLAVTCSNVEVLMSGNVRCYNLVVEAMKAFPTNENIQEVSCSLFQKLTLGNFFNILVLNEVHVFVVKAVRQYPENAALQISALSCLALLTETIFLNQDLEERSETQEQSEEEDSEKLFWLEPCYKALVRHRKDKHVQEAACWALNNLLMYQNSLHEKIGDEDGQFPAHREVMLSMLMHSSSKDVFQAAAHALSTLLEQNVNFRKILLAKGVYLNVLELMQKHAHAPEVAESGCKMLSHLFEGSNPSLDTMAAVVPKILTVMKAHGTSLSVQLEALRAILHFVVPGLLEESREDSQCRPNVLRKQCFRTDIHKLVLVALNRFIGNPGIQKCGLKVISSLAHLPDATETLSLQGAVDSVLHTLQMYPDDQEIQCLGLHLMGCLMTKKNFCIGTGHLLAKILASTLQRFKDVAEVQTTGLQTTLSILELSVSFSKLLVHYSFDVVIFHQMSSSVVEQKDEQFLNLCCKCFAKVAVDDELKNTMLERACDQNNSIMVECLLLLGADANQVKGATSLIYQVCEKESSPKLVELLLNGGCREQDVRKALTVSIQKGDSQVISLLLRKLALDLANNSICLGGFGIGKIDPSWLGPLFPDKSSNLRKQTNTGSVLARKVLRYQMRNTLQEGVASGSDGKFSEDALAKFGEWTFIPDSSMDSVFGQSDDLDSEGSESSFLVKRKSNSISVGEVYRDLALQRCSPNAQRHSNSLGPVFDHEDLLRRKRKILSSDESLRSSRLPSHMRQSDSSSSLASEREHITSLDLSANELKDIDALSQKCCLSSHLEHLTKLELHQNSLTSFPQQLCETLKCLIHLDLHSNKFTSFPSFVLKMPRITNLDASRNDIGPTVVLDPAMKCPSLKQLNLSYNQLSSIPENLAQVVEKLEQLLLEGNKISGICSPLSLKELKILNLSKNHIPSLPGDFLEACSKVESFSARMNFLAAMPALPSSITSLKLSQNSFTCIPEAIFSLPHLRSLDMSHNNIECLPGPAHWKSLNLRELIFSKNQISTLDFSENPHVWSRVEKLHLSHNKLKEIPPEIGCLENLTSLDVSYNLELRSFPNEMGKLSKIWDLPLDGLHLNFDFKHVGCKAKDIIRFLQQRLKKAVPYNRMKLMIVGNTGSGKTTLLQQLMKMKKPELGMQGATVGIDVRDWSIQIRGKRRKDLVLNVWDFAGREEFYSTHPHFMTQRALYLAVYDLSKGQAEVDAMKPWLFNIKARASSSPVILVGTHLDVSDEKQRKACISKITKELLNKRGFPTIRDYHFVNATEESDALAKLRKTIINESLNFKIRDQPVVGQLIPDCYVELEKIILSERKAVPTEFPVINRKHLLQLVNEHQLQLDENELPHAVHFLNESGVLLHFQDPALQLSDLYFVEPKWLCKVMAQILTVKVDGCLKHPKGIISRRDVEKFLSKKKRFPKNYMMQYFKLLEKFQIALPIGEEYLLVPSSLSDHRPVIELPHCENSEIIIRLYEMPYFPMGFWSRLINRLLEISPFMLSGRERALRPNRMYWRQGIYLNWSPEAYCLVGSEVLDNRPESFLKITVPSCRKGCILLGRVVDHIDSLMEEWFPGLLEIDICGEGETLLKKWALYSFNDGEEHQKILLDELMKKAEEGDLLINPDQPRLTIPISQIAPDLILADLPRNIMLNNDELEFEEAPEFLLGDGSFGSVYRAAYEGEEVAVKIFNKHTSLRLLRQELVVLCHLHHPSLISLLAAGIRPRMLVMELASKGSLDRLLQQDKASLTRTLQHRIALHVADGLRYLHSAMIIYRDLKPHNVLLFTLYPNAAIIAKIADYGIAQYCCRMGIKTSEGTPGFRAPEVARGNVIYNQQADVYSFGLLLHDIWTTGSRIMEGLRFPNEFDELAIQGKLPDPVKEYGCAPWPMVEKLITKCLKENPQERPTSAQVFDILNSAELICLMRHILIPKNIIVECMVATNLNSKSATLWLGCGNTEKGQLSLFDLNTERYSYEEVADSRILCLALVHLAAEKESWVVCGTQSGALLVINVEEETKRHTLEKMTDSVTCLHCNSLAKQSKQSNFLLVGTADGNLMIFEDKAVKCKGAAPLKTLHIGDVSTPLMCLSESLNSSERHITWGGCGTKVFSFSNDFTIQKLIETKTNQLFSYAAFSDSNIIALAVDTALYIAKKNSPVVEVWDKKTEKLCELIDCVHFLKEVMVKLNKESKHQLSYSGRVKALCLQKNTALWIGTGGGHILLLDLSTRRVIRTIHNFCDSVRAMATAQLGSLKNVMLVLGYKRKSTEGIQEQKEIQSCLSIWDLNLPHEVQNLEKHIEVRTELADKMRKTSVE", "assay": "In vivo inhibition of LRRK2 in C57Bl/6 mouse brain assessed as decrease in pSer935 LRRK2 at 10 to 100 mg/kg, po measured after 1 hr by Western blotting analysis relative to control", "assay_type": "functional, organism-based", "settings": "dose 10-100 mg/kg", "how_it_was_run": "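Male C57Bl/6 mice, 20-25 g. Single oral dose of 1-100 mg/kg suspended in 30% Captisol (10 mL/kg), or vehicle, given 1 h before CO2 euthanasia. Cortex frozen on dry ice and pSer935 LRRK2 read by Western blot. n = 5 per group.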"}, "[2]": {"assay": "Unbound brain concentration in C57Bl/6 mouse at 30 mg/kg, po administered for 1 hr", "assay_type": "ADME, organism-based", "settings": "in vivo"}},
  "data": [
    {"smiles": "C[C@@H]1CN(c2cc(-c3n[nH]c4ccc(OC5(C)CC5)cc34)ncn2)C[C@H](C)O1", "note": "[MLi-2]", "values": [
      {"measurement": "inhibition", "setting": "[1]", "result": "> 90", "unit": "%"},
      {"measurement": "Drug uptake(free)", "setting": "[2]", "result": 91.8, "unit": "nM"}
    ]}
  ]
}
